This note sets out measurements from ChEMBL document CHEMBL1124981, “Binding of indolylalkylamines at 5-HT2 serotonin receptors: examination of a hydrophobic binding region” (J Med Chem, 1990).

In assay [1] the target is Serotonin 2 (5-HT2) receptor (Rattus norvegicus, UniProt P30994+P08909+P14842). The experiment in a line: Binding affinity against 5-hydroxytryptamine 2 receptor using [3H]ketanserin as radioligand. It is filed as protein assay. The method in brief:
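Rat brain tissue homogenized in 50 mM Tris-HCl, 0.5 mM Na2EDTA, 10 mM MgSO4, pH 7.4, and centrifuged twice at 30000g. Assay buffer adds 10 μM pargyline and 0.1% ascorbate.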

In assay [2] the target is T1, 5-hydroxytryptamine receptor 1A (Rattus norvegicus, UniProt P19327).
T1 sequence (P19327 whole entry): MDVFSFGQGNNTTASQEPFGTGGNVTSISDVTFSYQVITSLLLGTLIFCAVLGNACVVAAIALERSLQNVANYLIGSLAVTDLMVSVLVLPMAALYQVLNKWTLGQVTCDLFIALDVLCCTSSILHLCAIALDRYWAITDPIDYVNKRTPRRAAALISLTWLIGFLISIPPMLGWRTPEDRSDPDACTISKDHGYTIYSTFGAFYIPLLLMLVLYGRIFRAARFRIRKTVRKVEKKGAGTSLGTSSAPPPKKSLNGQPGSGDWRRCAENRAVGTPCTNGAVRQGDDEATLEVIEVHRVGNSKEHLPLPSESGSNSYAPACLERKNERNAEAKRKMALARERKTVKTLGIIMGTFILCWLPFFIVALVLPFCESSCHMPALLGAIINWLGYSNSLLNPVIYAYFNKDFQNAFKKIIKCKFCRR
The experiment in a line: Binding affinity against 5-hydroxytryptamine 1A receptor using [3H]-8-OH-DPAT as radioligand. Summed up: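 Rat hippocampal homogenate (5 mg tissue) with [3H]-8-OH-DPAT; 10 μM 8-OH-DPAT defines nonspecific binding. Buffer: 50 mM Tris-HCl, 0.5 mM Na2EDTA, 10 mM MgSO4, pH 7.4, 10 μM pargyline, 0.1% ascorbate.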

A value given as a limit tells only on which side of the number the result lay.

`CCCn1cc(CC(C)N)c2ccccc21` (centres undefined): the values for the Ki in assay [1] and in assay [2] were 1550 nM and 715 nM, respectively. On to `COc1ccc2c(c1)c(CC(C)N)cn2Cc1ccccc1` (centres undefined), for which the Ki was 250 nM in assay [1] and more than 10000 nM in assay [2]. Taken in the same sequence, the figures for `CCCCCn1ccc(CC(C)N)c1` (centres undefined) were 5200 nM and 7500 nM.

In the case of `COc1ccc2[nH]cc(CC(C)N)c2c1` (centres undefined), the Ki in assay [1] stood at 345 nM; in assay [2], 7 nM. On to `CCCn1ccc(CC(C)N)c1` (centres undefined), for which the Ki in assay [1] and in assay [2] was more than 10000 nM throughout. As to `CCCCCc1cccc2c(CC(C)N)c[nH]c12` (centres undefined), the Ki in assay [1] came to 140 nM; in assay [2], 6850 nM. The compound `CCCn1cc(CC(C)N)c2cc(OC)ccc21` (centres undefined) returned a Ki in assay [1] of 635 nM. That is a sub-micromolar value. For `CCCc1cccc2c(CC(C)N)c[nH]c12` (centres undefined), the Ki in assay [1] was 1040 nM; in assay [2], 1000 nM. In the case of `CC(N)Cc1c[nH]c2ccccc12` (centres undefined), in assay [2], the affinity, expressed as Ki, was 530 nM. On to `CCCCCCCCn1cc(CC(C)N)c2ccccc21` (centres undefined), for which the figures for the Ki in assay [1] and in assay [2] were 280 nM and 78 nM, respectively. For `CC(N)Cc1cc[nH]c1` (centres undefined) the same measures were more than 10000 nM and more than 10000 nM.

For `CCCCCn1cc(CC(C)N)c2ccccc21` (centres undefined), the Ki amounted to 100 nM in assay [1] and 2400 nM in assay [2]. In the case of `CC(N)Cc1cn(Cc2ccccc2)c2ccccc12` (centres undefined), the Ki in assay [1] turned out to be 160 nM; in assay [2], 30 nM.
